High-throughput results from PubChem.
Compounds with a hit are over-represented: about 2.3% of the library has one in this group of screens.
TRPC6 activator: activates the mouse TRPC6 cation channel | Q61143 | HEK293-TRPC6 membrane potential dye fluorescence; stronger effect = higher value | B-score at 10 µM | 310,000 tested, 0.13% active | AID 2550;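 active = B-score of the integrated fluorescence ratio above library mean plus 3 SD, and starting fluorescence ratio within library mean plus 5 SD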;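 note: higher score means more depolarization so channel activation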
TRPC6 inh: inhibitors of mouse TRPC6 channel | Q61143 | HEK293-TRPC6, membrane potential dye, ACh-evoked depolarization; stronger effect = lower value | B-score at 10 µM | 310,000 tested, 1.1% active | AID 2553;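 active = B-score under library mean minus 3 SD, initial fluorescence not abnormally high, positive integrated signal ratio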;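 note: B-score derived from integrated fluorescence ratio over the kinetic read; more negative B-score means stronger inhibition of depolarization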
TRPC4 block: blocks the mouse TRPC4 cation channel. Q9QUQ5. HEK293 TRPC4beta/mu-opioid, DAMGO-evoked Fluo4 calcium flux; stronger effect = lower value. B-score at 10 µM. 300,000 tested, 0.39% active;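 active = B-score over 3 SD under the library average, no early fluorescence shift, positive overall ratio signal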
Target sequence (Q9QUQ5 whole entry, looked up): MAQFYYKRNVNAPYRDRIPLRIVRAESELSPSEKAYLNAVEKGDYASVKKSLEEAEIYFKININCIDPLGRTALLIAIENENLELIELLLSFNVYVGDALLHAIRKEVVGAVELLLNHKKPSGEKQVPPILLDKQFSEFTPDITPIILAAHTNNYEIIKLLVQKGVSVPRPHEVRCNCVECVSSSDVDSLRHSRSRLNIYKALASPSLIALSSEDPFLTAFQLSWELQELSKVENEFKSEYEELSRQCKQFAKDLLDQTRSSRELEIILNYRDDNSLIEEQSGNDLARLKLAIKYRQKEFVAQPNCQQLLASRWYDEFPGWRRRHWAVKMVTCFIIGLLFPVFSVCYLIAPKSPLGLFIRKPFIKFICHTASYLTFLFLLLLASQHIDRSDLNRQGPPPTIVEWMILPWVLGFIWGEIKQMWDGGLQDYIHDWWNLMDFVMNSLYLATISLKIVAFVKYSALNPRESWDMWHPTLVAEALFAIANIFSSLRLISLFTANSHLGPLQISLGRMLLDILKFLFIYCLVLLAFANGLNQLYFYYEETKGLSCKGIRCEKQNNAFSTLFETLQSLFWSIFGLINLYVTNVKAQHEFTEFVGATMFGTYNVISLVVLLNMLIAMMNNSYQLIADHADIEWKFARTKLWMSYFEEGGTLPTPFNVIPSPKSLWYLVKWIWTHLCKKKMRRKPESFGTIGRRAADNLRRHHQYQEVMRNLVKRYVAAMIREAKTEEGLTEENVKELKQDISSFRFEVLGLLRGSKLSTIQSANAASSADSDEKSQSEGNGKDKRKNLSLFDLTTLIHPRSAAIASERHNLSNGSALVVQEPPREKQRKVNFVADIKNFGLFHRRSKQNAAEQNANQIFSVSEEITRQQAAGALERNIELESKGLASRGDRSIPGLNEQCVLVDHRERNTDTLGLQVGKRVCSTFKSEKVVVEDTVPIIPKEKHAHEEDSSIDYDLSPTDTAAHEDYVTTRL
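test system = HEK293 cells with stable TRPC4beta plus mu-opioid receptor expression | detection = Fluo4 Ca2+ flux fluorescence | read-out = integrated fluorescence ratio relative to baseline, converted to per-well B score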
TRPC4 act: opens the mouse TRPC4 cation channel. Q9QUQ5. HEK293 TRPC4beta/mu-opioid, Fluo4 calcium fluorescence; stronger effect = higher value. B-score at 10 µM. 310,000 tested, 0.49% active;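 active = B-score above 5 SD of library B-scores, and initial fluorescence ratio not above library mean plus 5 SD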;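 note: positive B-score marks a calcium rise read as TRPC4 activation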
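System: HEK293 cells stably co-expressing mouse TRPC4beta and mu-opioid receptor; Schedule: Fluo4 dye loading 45 min at room temperature, 110 s recording; Detection: Fluo4 fluorescence, kinetic; Evaluation: B-scored integrated calcium fluorescence ratio; Controls: buffer (low) and maximal DAMGO (high).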
TRPC4 PAM: allosteric potentiators of mouse TRPC4 channel; Q9QUQ5; HEK293 TRPC4beta/mu-opioid, DAMGO EC20, Fluo-4 Ca2+ flux; stronger effect = higher value; B-score at 10 µM; 310,000 tested, 0.42% active;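 active = B-score of calcium response area above 5 SD of library B-scores, with initial fluorescence ratio within 5 SD of library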;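 note: B-score of integrated fluorescence ratio over time as area under calcium response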
TRPC4 sel inh 2: second check of whether TRPC6 inhibitors also affect mouse TRPC4. shares compounds with TRPC6 inh. HEK293 TRPC4/MOR, membrane potential dye fluorescence; channel activated by saturating DAMGO dose. inhibition, % at 10 µM. 920 tested, 42% active. AID 2776;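 active = compounds whose fluorescence signal differed from control wells by over 3 SD, either direction, in both duplicate plates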
TRPC4 spec: tests whether TRPC6 inhibitors also affect mouse TRPC4 | shares compounds with TRPC6 inh | HEK293 TRPC4/mu-opioid, membrane potential fluorescence | activity change, negative = inhibition, % at 10 µM | 920 tested, 61% active | AID 2777;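 active = rise or fall in signal beyond 3 SD of buffer-only wells in both replicate plates, either sign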;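 note: integrated kinetic ratio of fluorescence range over baseline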
HEK293 MPD ctr 2-1: second check of TRPC6 inhibitor effects in parental HEK293 cells. shares compounds with TRPC6 inh. parental HEK293 membrane potential dye fluorescence; maximal acetylcholine challenge after compound addition. signal change vs control, % at 10 µM. 920 tested, 31% active. AID 2779;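 active = membrane potential signal moving either way by over 3 SD of the maximum-effect control, in both duplicate plates, meaning non-specific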
HEK293 MPD ctr-1: counter-screen for TRPC6 inhibitors: effect in parental HEK293 cells; parental HEK293 membrane potential dye fluorescence; 920 tested, 60% active; shares compounds with TRPC6 inh; membrane potential signal change, % at 10 µM;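 active = membrane potential signal shifting up or down by more than 3 SD of buffer-only wells, on both duplicate plates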
HEK293 MPD ctr-2: counter-screen for TRPC6 modulators: effect in parental HEK293 cells. shares compounds with TRPC6 inh. membrane potential dye fluorescence. membrane potential signal change, % at 10 µM. 2,400 tested, 51% active. AID 488924;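 active = membrane potential signal moves up or down beyond 5 SD from buffer-only wells, on both duplicate plates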
HEK293 MPD ctr 2-2: second counter-screen for TRPC6 modulators: effect in parental HEK293 cells; shares compounds with TRPC6 inh; membrane potential dye fluorescence; after compound, maximal acetylcholine stimulation; inhibition, % at 10 µM; 2,400 tested, 14% active; AID 488926;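 active = membrane potential signal drops by more than 5 SD from the mean control signal, in both duplicate plates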;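 note: plate controls were acetylcholine ECmax control wells for no effect and buffer only wells for full effect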
TRPC4 ctr mod: tests whether TRPC6 modulators also affect mouse TRPC4; percent change from control (negative = decrease, positive = increase), % at 10 µM; shares compounds with TRPC6 inh; HEK293 TRPC4/mu-opioid, membrane potential fluorescence; 2,400 tested, 69% active;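 active = membrane potential signal moved up or down beyond 5 SD of buffer control wells, in both duplicate plates, actives on both sides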;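 note: plate controls were assay buffer wells for no effect and DAMGO maximal-effect wells for full effect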
TRPC4 ctr inh 2: mouse TRPC4 off-target activity of TRPC6 modulators, second screen; shares compounds with TRPC6 inh; HEK293 TRPC4/mu-opioid, membrane potential dye fluorescence; stimulated with maximal-effect DAMGO; inhibition, % at 10 µM; 2,400 tested, 55% active;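 active = drop in membrane potential signal beyond 5 SD of the control wells in both duplicate plates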;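 note: TRPC4 counter screen for TRPC6 hits run under conditions tuned for TRPC6 not TRPC4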
TRPC6 block conf: confirmation of mouse TRPC6 inhibitors. inhibition, % at 10 µM. HEK293-TRPC6, membrane potential dye, ACh-evoked depolarization. AID 488960. 3,300 tested, 43% active. shares compounds with TRPC6 inh;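 active = fluorescence ratio falls more than 5 SD below the full-stimulation control mean, in both duplicate runs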;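 note: integrated fluorescence ratio of peak minus minimum over baseline after agonist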
TRPC6 act confirm: confirmation of mouse TRPC6 activators. shares compounds with TRPC6 inh. HEK293-TRPC6 membrane potential dye fluorescence, FDSS. activation, % at 10 µM. 2,800 tested, 11% active. AID 488961;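 active = ratio signal rise beyond 5 SD above unstimulated control wells' mean, seen in both duplicate runs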;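 note: plate controls were buffer EC0 wells for no effect and acetylcholine ECmax response for full effect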
* hit, by the source's call; i = inactive; . = no result shown; + = active, no number.

SMILES	TRPC6 activator	TRPC6 inh	TRPC4 block	TRPC4 act	TRPC4 PAM	HEK293 MPD ctr-2	HEK293 MPD ctr 2-2	TRPC4 ctr mod	TRPC4 ctr inh 2	TRPC6 block conf	TRPC6 act confirm	others
Cc1c(OCC(=O)NCCN2CCOCC2)ccc2c3c(c(=O)oc12)CCC3	i	-5.15*	i	i	i	i	i	-14.0%*	i	i	i
COc1ccc2nc(NCc3ccccc3)[nH]c2c1	i	-5.25*	-7*	i	i	i	i	i	90.5%*	i	i
CC(C)(C)OC(=O)NC(CNCc1ccccc1)Cc1ccccc1 (stereo not given)	i	-5.33*	i	i	i	136.0%*	i	24.5%*	34.0%*	i	.
COc1ccc(C(CCNCc2ccc(OC(C)C)cc2)C(C)C)cc1 (stereo not given)	i	i	i	i	i	.	.	.	.	.	.
COC(=O)c1cccc(C(=O)N2CCCC(CCC(=O)N(C)CCc3ccccn3)C2)c1 (stereo not given)	i	i	i	i	i	.	.	.	.	.	.
C[C@@H]1CCC[C@]2(O[C@@H](CCO)C[C@@H](O)[C@@H]2O)O1	i	i	i	i	i	.	.	.	.	.	.
O=C(Cn1[nH]c(=O)c2ccccc2c1=O)OCC(=O)N1CCc2ccccc2C1	i	-7.31*	i	i	i	.	.	.	.	i	.	TRPC4 sel inh 2=i;TRPC4 spec=7.2%*;HEK293 MPD ctr 2-1=i;HEK293 MPD ctr-1=4.2%*
O=C1CSC2(C(=O)N3CCCc4cccc2c43)N1c1cccc(C(F)(F)F)c1 (stereo not given)	i	i	i	i	i	.	.	.	.	.	.
Cn1cc(CN(CCCN2CCOCC2)C(=S)Nc2cccc(Cl)c2)c2ccccc21	i	-6.78*	i	i	i	.	.	.	.	i	i	TRPC4 sel inh 2=i;TRPC4 spec=i;HEK293 MPD ctr 2-1=258.5%*;HEK293 MPD ctr-1=i
CCCN(CCC)CCCNC(=S)Nc1ccc2nc(N3CCCC3)cc(C)c2c1	i	-8.01*	i	i	i	.	.	.	.	i	i	TRPC4 sel inh 2=i;TRPC4 spec=-14.8%*;HEK293 MPD ctr 2-1=19.0%*;HEK293 MPD ctr-1=-166.5%*
COc1ccc(OCC(=O)OC2CCN(C)CC2)cc1	i	i	i	i	i	.	.	.	.	.	.
O=C(/C=C/c1ccccc1)C1=C(O)C(=O)N(CCO)C1c1ccccc1[N+](=O)[O-] (stereo not given)	12.7*	i	i	i	i	119.5%*	i	16.5%*	i	i	62.0%*
N#CC1=C(N)SC(C(=O)c2ccccc2)C1c1cccs1 (stereo not given)	i	i	i	i	i	.	.	.	.	.	.
Cc1ccc(C(=O)NCC(=O)OCc2csc(-c3ccccc3)n2)cc1	i	i	i	i	i	.	.	.	.	.	.
Cn1c(-c2c(N)n(CCCc3ccccc3)c3nc4ccccc4nc23)nc2ccccc21	i	i	i	i	i	.	.	.	.	.	.
CC(C)(C)c1ccc(S(=O)(=O)NNC(=O)c2cc3ccccc3[nH]2)cc1	i	i	i	i	i	.	.	.	.	.	.
CC(=O)c1ccccc1Oc1cc(NN2CCCCC2)c([N+](=O)[O-])cc1[N+](=O)[O-]	i	-5.98*	i	i	i	i	i	i	31.5%*	i	i
O=C1NC(c2cccc([N+](=O)[O-])c2)Oc2ccccc21 (stereo not given)	i	i	i	i	i	.	.	.	.	.	.
Cc1nn(C)c(C(=O)N/N=C/c2ccc(C(F)(F)F)cc2)c1[N+](=O)[O-]	i	-5.78*	i	i	i	i	i	-13.5%*	i	i	i
CCN(CC)CCCNc1cc(C(F)(F)F)c(C#N)c2nc3ccccc3n12	i	-6.53*	i	i	i	i	66.0%*	-66.0%*	71.0%*	70.0%*	i
O=C(NCCCN1CCOCC1)/C(=C/c1cccnc1)NC(=O)c1ccccc1	i	i	i	i	i	.	.	.	.	.	.
COc1ccc(N2C(=O)CSC23C(=O)N2CCCc4cccc3c42)cc1 (stereo not given)	i	-13.5*	i	i	i	.	.	.	.	80.7%*	i	TRPC4 sel inh 2=i;TRPC4 spec=i;HEK293 MPD ctr 2-1=-29.0%*;HEK293 MPD ctr-1=i
NC(=S)N/N=C/c1ccc(C23CC4CC(CC(C4)C2)C3)cc1	i	i	i	i	i	.	.	.	.	.	.
CC[N+](C)(CC)CC(=O)OCC1C(C)C=C(C)CC1C (stereo not given)	i	-8.45*	i	i	i	.	.	.	.	i	i	TRPC4 sel inh 2=i;TRPC4 spec=i;HEK293 MPD ctr 2-1=i;HEK293 MPD ctr-1=i
Cc1ccc(S(=O)(=O)N2CCC(Oc3cccc(C(F)(F)F)c3)CC2)cc1	i	-7.34*	i	i	i	.	.	.	.	i	.	TRPC4 sel inh 2=i;TRPC4 spec=i;HEK293 MPD ctr 2-1=i;HEK293 MPD ctr-1=i
SMILES	TRPC6 activator	TRPC6 inh	TRPC4 block	TRPC4 act	TRPC4 PAM	HEK293 MPD ctr-2	HEK293 MPD ctr 2-2	TRPC4 ctr mod	TRPC4 ctr inh 2	TRPC6 block conf	TRPC6 act confirm	others
CN(CC(=O)Nc1ccc(F)c(F)c1)S(=O)(=O)c1cccc2cccnc12	i	i	i	i	i	.	.	.	.	.	.
CCOc1cccc(C(=O)NC(=S)Nc2ccc(Cl)cc2C(=O)O)c1	i	i	i	i	i	.	.	.	.	.	.
Cc1cc(C)n(C(=O)/C(C#N)=N\Nc2ccccc2[N+](=O)[O-])n1	i	i	i	i	i	.	.	.	.	.	.
CC1CC(C)CN(C(=S)Nc2ccc(SC(F)F)cc2)C1 (stereo not given)	i	i	i	i	i	.	.	.	.	.	.
COC(=O)c1ccc(NC(=O)COc2ccc(S(=O)(=O)NC(C)(C)C)cc2)cc1	i	i	i	i	i	.	.	.	.	.	.
CCCCn1cnc2sc3c(c2c1=N)CCCC3	i	-7.11*	i	i	i	.	.	.	.	i	i	TRPC4 sel inh 2=62.0%*;TRPC4 spec=-17.4%*;HEK293 MPD ctr 2-1=i;HEK293 MPD ctr-1=-228.5%*
CCCCOc1ccc(S(=O)(=O)N2CCCCCC2)cc1	i	-5.63*	i	i	i	i	i	i	i	46.0%*	i
